Assay results as given in ChEMBL document CHEMBL4351005, “Human constitutive androstane receptor agonist DL5016: A novel sensitizer for cyclophosphamide-based chemotherapies” (Eur J Med Chem, 2019).
pEC50: −log10 of the molar value. Converted amounts (≈) assume the structure as drawn.

Key:
[1] = molecular target: T1, Nuclear receptor subfamily 1 group I member 3 (Homo sapiens, UniProt Q14994); assay: Induction of constitutive - androstane receptor in human primary hepatocytes assessed as upregulation of CYP2B6 protein expression measured after 72 hrs by Western blot analysis; format: cell-based
T1 sequence (Q14994 whole entry): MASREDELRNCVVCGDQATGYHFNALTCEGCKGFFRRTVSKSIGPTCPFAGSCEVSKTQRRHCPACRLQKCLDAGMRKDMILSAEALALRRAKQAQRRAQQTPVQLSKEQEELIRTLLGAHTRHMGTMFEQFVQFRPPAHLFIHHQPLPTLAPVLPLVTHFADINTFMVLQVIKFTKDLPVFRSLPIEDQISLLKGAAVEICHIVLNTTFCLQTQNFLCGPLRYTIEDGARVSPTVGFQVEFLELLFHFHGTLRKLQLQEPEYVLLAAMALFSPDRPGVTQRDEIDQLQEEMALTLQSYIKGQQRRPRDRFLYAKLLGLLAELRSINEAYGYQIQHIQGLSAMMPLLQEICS
Outline: (§1)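 Hepatocytes from donors #131 and #133, dosed 36 h after seeding at 0.1, 0.5 and 1 μM (0.1% DMSO vehicle) for 72 h. Homogenate proteins run on 4–12% SDS-PAGE and immunoblotted: anti-CYP2B6 1:200, anti-CYP3A4 1:5000, β-actin 1:50,000 loading control. HRP secondaries, ECL detection.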

[2] = molecular target: T1, Nuclear receptor subfamily 1 group I member 3; assay: Agonist activity at human constitutive androstane receptor expressed in HepG2 cells co-expressing CYP2B6 at 1 uM incubated for 23 hrs by One-Glo luciferase reporter gene assay; format: cell-based; settings: hepg2, 23 h
[3] = molecular target: T2, Nuclear receptor subfamily 1 group I member 2 (Homo sapiens, UniProt O75469); assay: Agonist activity at human PXR expressed in HepG2 cells co-expressing CYP2B6 at 1 uM incubated for 23 hrs by One-Glo luciferase reporter gene assay; format: cell-based; settings: hepg2, 23 h
T2 sequence (O75469 whole entry): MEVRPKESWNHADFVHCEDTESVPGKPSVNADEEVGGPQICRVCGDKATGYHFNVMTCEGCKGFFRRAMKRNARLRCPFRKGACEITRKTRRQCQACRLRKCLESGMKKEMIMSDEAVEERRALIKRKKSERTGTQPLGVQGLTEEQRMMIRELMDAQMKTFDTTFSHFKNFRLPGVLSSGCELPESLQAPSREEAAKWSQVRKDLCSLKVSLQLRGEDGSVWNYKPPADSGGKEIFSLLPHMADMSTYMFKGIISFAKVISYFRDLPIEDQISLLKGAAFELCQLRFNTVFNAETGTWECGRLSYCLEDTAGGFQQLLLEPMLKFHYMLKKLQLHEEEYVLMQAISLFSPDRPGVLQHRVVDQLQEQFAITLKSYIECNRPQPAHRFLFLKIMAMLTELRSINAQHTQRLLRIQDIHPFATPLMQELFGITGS

[4] = molecular target: T1, Nuclear receptor subfamily 1 group I member 3; assay: Induction of constitutive androstane receptor in human primary hepatocytes assessed as upregulation of CYP3A4 mRNA expression measured after 24 hrs by RT-PCR analysis; format: cell-based
Outline: (§2)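 Primary human hepatocytes (donors HL-#131 and #133), viability >90%, 0.75×10⁶ cells/well, Matrigel overlay 0.25 mg/mL. Dosed 36 h post-seeding at 0.1, 0.5 and 1 μM (vehicle 0.1% DMSO; rifampin 10 μM reference) for 24 h. RT-PCR fold over control = 2^ΔΔCt versus GAPDH; mean ± SD, three independent experiments.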

[5] = molecular target: T1, Nuclear receptor subfamily 1 group I member 3; assay: Induction of constitutive - androstane receptor in human primary hepatocytes assessed as upregulation of CYP2B6 mRNA expression measured after 24 hrs by RT-PCR analysis; format: cell-based; outline: as §2
[6] = molecular target: T1, Nuclear receptor subfamily 1 group I member 3; assay: Induction of adenoviral enhanced yellow fluorescent protein tagged constitutive androstane receptor translocation from cytoplasm to nucleus in human primary hepatocytes at 1 uM measured after 8 hrs by DAPI staining based fluorescent microscopic analysis; format: cell-based
Outline: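 Hepatocytes (60,000/well, collagen plates) infected overnight with Ad/EYFP-hCAR (3 μL/mL), then treated 8 h at 1 μM; controls 0.1% DMSO, phenobarbital 1 mM. Cells PFA-fixed and DAPI-stained; five images per well. Translocation % = cells with ≥50% nuclear overlap with EYFP-hCAR ÷ EYFP-positive cells; mean ± SD of five images.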

[7] = molecular target: T1, Nuclear receptor subfamily 1 group I member 3; assay: Induction of constitutive androstane receptor in human primary hepatocytes assessed as upregulation of CYP3A4 protein expression measured after 72 hrs by Western blot analysis; format: cell-based; outline: as §1
[8] = Lipophilicity, logP of compound; format: physicochemical; settings: octanol/water
[9] = molecular target: T1, Nuclear receptor subfamily 1 group I member 3; assay: Agonist activity at human constitutive androstane receptor expressed in HepG2 cells co-expressing CYP2B6 incubated for 23 hrs by One-Glo luciferase reporter gene assay; format: cell-based
Outline: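 HepG2-CYP2B6-hCAR stable reporter cells, 2,500/well, attached 5 h at 37 °C/5% CO₂. Compounds in DMSO, 16 final concentrations from 6.41 pM to 92 μM (1:3 steps), with PK11195 at 0.75 μM final; final DMSO 0.46%. After 23 h, viability read by CellTiter-Fluor (ex 405/em 540 nm), then ONE-Glo luminescence (30 min, RT) in RLU.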

[10] = molecular target: T1, Nuclear receptor subfamily 1 group I member 3; assay: Ratio of Emax to EC50 for human constitutive androstane receptor expressed in HepG2 cells co-expressing CYP2B6
[11] = molecular target: T1, Nuclear receptor subfamily 1 group I member 3; assay: Induction of constitutive - androstane receptor in human primary hepatocytes assessed as upregulation of CYP3A4 mRNA expression at 0.5 to 5 uM after 24 hrs by RT-PCR analysis; format: cell-based
[12] = molecular target: T1, Nuclear receptor subfamily 1 group I member 3; assay: Induction of constitutive - androstane receptor in human primary hepatocytes assessed as upregulation of CYP2B6 mRNA expression at 0.5 to 5 uM after 24 hrs by RT-PCR analysis; format: cell-based
[13] = Aqueous solubility of the compound in phosphate buffer at pH 7.4 measured after 6 hrs by reverse phase HPLC analysis; format: physicochemical; settings: pH 7.4, 6 h
Outline: (§3)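 6 mg solid in 1 mL water or PBS (pH 7.4), shaken 6 h at 25 °C, centrifuged, and the supernatant filtered. Filtrate quantified by C18 reverse-phase HPLC: water-acetonitrile-triethylamine 30:70:0.01, 1 mL/min, UV 312 nm. Standard curve from solutions of known concentration.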

SUD4 [14] = assay: Antiproliferative activity against human SUDHL4 cells co-cultured with human primary hepatocytes assessed as reduction in cell viability at 1 uM after 24 hrs; format: cell-based; settings: sud4, 24 h
Outline: (§4)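 Hepatocytes pretreated 24 h with 1 μM test agent or 0.1% DMSO. 0.5×10⁶ SU-DHL-4 cells then added in membrane inserts (Williams' E). Co-cultures exposed with or without CHOP (5, 100, 500 μM; time course at 100 μM), plus or minus 1 μM agent. Viability by trypan blue exclusion at 24 h or set times, as % of vehicle; three independent measurements.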

[15] = Aqueous solubility of compound measured after 6 hrs by reverse phase HPLC analysis; format: physicochemical; settings: water; outline: as §3
[16] = Stability of compound; format: physicochemical
SUD4 [17] = assay: Potentiation of cyclophospamide/doxorubicin/vincristine/prednisone induced cytotoxicity against human SUDHL4 cells co-cultured with human primary hepatocytes assessed as reduction in cell viability after 24 hrs; format: functional, cell-based; outline: as §4
SUD4 [18] = assay: Potentiation of cyclophospamide/doxorubicin/vincristine/prednisone induced cytotoxicity against human SUDHL4 cells co-cultured with human primary hepatocytes assessed as reduction in cell viability at 1 uM; format: functional, cell-based; settings: TDE = time-dependent effect; outline: as §4

Row | Structure (SMILES) | Activity [2] | pEC50 [9] | Ratio [10] | other results
1 | Clc1ccc(-c2nc3sccn3c2/C=N/OCc2ccc(Cl)c(Cl)c2)cc1 | Active | – | – | Activity [1]: Dose-dependent effect; Activity [3]: Active; Activity [4]: Active; Activity [5]: Dose-dependent effect; Activity [6]: Active; Activity [7]: Active; logP [8]: 7.26
2 | c1ccc(CCNCc2c(-c3ccc4ccccc4c3)nc3sccn23)cc1 | Active | 5.72 | 1.9 µM⁻¹ | –
3 | Clc1ccc(-c2nc3sccn3c2CNc2ccc3ccccc3c2)cc1 | – | 4.20 | 0.22 µM⁻¹ | –
4 | Clc1ccc(-c2nc3sccn3c2CNCc2ccccc2)cc1 | – | 5.04 | 0.42 µM⁻¹ | –
5 | CCc1nc2sccn2c1CNCCc1ccc(Cl)c(Cl)c1 | – | 5.06 | 0.37 | –
6 | Clc1ccc(-c2nc3sccn3c2/C=N/CCc2ccc(Cl)c(Cl)c2)cc1 | – | 4.27 | 0.13 µM⁻¹ | Activity [11]: Not Active; Activity [12]: Not Active
7 | Fc1ccc(CCNCc2c(-c3ccc(Cl)cc3)nc3sccn23)cc1 | – | 5.68 | 1.4 µM⁻¹ | –
8 | FC(F)(F)c1ccc(-c2nc3sccn3c2CNCCc2ccc(Cl)c(Cl)c2)cc1 | – | 5.68 | 1.7 µM⁻¹ | –
9 | CC(C)(C)c1ccc(-c2nc3sccn3c2CNCCc2ccc(Cl)c(Cl)c2)cc1 | – | 5.00 | 0.74 µM⁻¹ | –
10 | Clc1ccc(-c2nc3sccn3c2CNCCc2c[nH]c3ccccc23)cc1 | – | 5.57 | 1.4 µM⁻¹ | –
11 | Clc1ccc(-c2nc3sccn3c2CNCCc2ccc(Br)cc2)cc1 | – | 5.49 | 1.1 µM⁻¹ | –
12 | Oc1ccc(CCNCc2c(-c3ccc(Cl)cc3)nc3sccn23)cc1 | – | 5.00 | 0.36 µM⁻¹ | –
13 | Cc1cn2c(CNCCc3ccc(Cl)c(Cl)c3)c(-c3ccc(Cl)cc3)nc2s1 | – | 5.66 | 1.4 µM⁻¹ | –
14 | Clc1ccc(-c2nc3sccn3c2CNCCc2cccc(Cl)c2)cc1 | – | 5.55 | 1.1 µM⁻¹ | –

Now from value to compound, other results behind:

Row | Activity [2] | pEC50 [9] | Ratio [10] | Structure (SMILES) | other results
15 | Active | 6.19 | 4.3 µM⁻¹ | Clc1ccc(CCNCc2c(-c3ccc(Cl)cc3)nc3sccn23)cc1 | Activity [3]: Active
16 | Active | 5.80 | 2.4 µM⁻¹ | c1ccc2c(c1)CC(NCc1c(-c3ccc4ccccc4c3)nc3sccn13)C2 | Activity [3]: Active
17 | – | 5.96 | 2.4 µM⁻¹ | O=C(NCCc1ccc(Cl)c(Cl)c1)c1c(-c2ccc(Cl)cc2)nc2sccn12 | –
18 | Active | 6.62 | 12 µM⁻¹ | Clc1ccc(CCNCc2c(-c3ccccc3)nc3sccn23)cc1Cl | –
19 | – | 5.89 | 2.3 µM⁻¹ | Clc1ccc(-c2nc3occn3c2CNCCc2ccc(Cl)c(Cl)c2)cc1 | –
20 | Active | 6.72 | 13 µM⁻¹ | Clc1ccc(-c2nc3sccn3c2COCCc2ccc(Cl)c(Cl)c2)cc1 | Activity [3]: Active
21 | Active | 6.82 | 18 µM⁻¹ | Fc1ccc(-c2nc3sccn3c2CNCCc2ccc(Cl)c(Cl)c2)cc1 | –
22 | – | 5.82 | 1.9 µM⁻¹ | N#Cc1ccc(-c2nc3sccn3c2CNCCc2ccc(Cl)c(Cl)c2)cc1 | –
23 | – | 6.25 | 4.6 µM⁻¹ | Clc1ccc(CCNCc2c(-c3ccc(Br)cc3)nc3sccn23)cc1Cl | –
24 | – | 6.18 | 7.4 µM⁻¹ | c1ccc2c(c1)CC(NCc1c(-c3ccc4ccccc4c3)nc3occn13)C2 | Activity [1]: Dose-dependent effect; solubility [13]: 17 µg/mL (≈ 44.8 µM); Activity (SUD4 [14]): Non-Toxic; Activity [4]: Active; solubility [15]: 18 µg/mL (≈ 47.4 µM); Activity [5]: Dose-dependent effect; Activity [6]: Active; Stability [16]: Stable; Activity [7]: Dose-dependent effect; logP [8]: 4.62; Activity (SUD4 [17]): Dose-dependent effect; Activity (SUD4 [18]): Tde
25 | Active | 6.40 | 7 µM⁻¹ | Clc1ccc(-c2nc3sccn3c2CNCCc2ccc(Cl)c(Cl)c2)cc1 | Activity [3]: Active
26 | – | 5.96 | 2.1 µM⁻¹ | CN(CCc1ccc(Cl)c(Cl)c1)Cc1c(-c2ccc(Cl)cc2)nc2sccn12 | –
27 | Active | 6.34 | 7.4 µM⁻¹ | Clc1ccc(-c2nc3sccn3c2CNC2Cc3ccccc3C2)cc1 | Activity [3]: Active
28 | Active | 6.13 | 3.9 µM⁻¹ | Clc1ccc(-c2nc3sccn3c2CNCCc2ccccc2)cc1 | Activity [3]: Active
29 | – | 6.17 | 4.3 µM⁻¹ | COc1ccc(-c2nc3sccn3c2CNCCc2ccc(Cl)c(Cl)c2)cc1 | –
30 | – | 6.03 | 3.4 µM⁻¹ | Clc1cccc(-c2nc3sccn3c2CNCCc2ccc(Cl)c(Cl)c2)c1 | –
31 | – | 6.36 | 6.1 µM⁻¹ | Cc1ccc(-c2nc3sccn3c2CNCCc2ccc(Cl)c(Cl)c2)cc1 | –
32 | Active | 5.82 | 2.4 µM⁻¹ | Clc1ccc(CCNCc2c(-c3ccc4ccccc4c3)nc3sccn23)cc1Cl | Activity [3]: Active
33 | – | 6.04 | 3 µM⁻¹ | Clc1ccc(-c2nc3ncccn3c2CNCCc2ccc(Cl)c(Cl)c2)cc1 | –
